Columns and labels:
Leishmania infantum [1] = assay: Antileishmanial activity against Leishmania infantum MHOM/TN/80/IPT1 promastigotes after 72 hrs by MTT assay; type: functional, organism-based; settings: MHOM/TN/80/IPT1, 72 h
Summary of the method: (§1)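 Promastigotes grown in Schneider's medium with 10% FCS at 22 °C. Assay in RPMI with 10% FCS, 20 mM Hepes and 2 mM glutamine, 5×10⁶ parasites/mL, seven serial dilutions from DMSO stocks, 72 h at 22 °C. MTT added for 3 h, pellet lysed in SDS/DMF, A550 read against 650 nm reference. IC50 given as mean of separate duplicate experiments; amphotericin B as reference.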

Leishmania tropica = assay: Antileishmanial activity against Leishmania tropica MHOM/IT/2012/ISS3130 promastigotes after 72 hrs by MTT assay; type: functional, organism-based; settings: MHOM/IT/2012/ISS3130, 72 h; summary of the method: as §1
THP-1 = assay: Cytotoxicity against PMA-differentiated human THP1 cells after 72 hrs by MTT assay; type: cell-based; settings: THP-1, 72 h
Summary of the method: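 THP-1 cells at 5×10⁵ cells/mL, differentiated with 0.1 μM PMA for 48 h, then exposed to serial dilutions for 72 h. Viability read by MTT; IC50 for growth inhibition. Duplicate experiments, mean reported.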

[2] = Selectivity index, ratio of IC50 for PMA-differentiated human THP1 cells to IC50 for Leishmania infantum MHOM/TN/80/IPT1 promastigotes; type: toxicity; settings: read-out: Ratio IC50
[3] = Selectivity index, ratio of IC50 for PMA-differentiated human THP1 cells to IC50 for Leishmania tropica MHOM/IT/2012/ISS3130 promastigotes; type: toxicity; settings: read-out: Ratio IC50
Leishmania infantum [4] = assay: Antileishmanial activity against amastigote stage of Leishmania infantum infected in PMA-differentiated human THP1 cells assessed as inhibition of parasite growth at 0.5 uM after 72 hrs by Giemsa staining based light microscopy relative to control; type: functional; settings: THP-1, 72 h
Summary of the method: (§2)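 THP-1 cells at 5×10⁵ cells/mL differentiated with 0.1 μM PMA for 48 h, then infected with metacyclic L. infantum promastigotes (1:10 macrophage:parasite) for 24 h. Washed monolayers exposed to compound for 72 h, methanol-fixed and Giemsa-stained. Percent infected macrophages versus untreated scored by light microscopy, and IC50 derived. Single-concentration values are means of two or three experiments, IC50 of two.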

Leishmania infantum [5] = assay: Antileishmanial activity against amastigote stage of Leishmania infantum infected in PMA-differentiated human THP1 cells assessed as inhibition of parasite growth after 72 hrs by Giemsa staining based light microscopy; type: functional, organism-based; settings: THP-1, 72 h; summary of the method: as §2
[6] = Selectivity index, ratio of IC50 for PMA-differentiated human THP1 cells to IC50 for amastigote stage of Leishmania infantum infected in PMA-differentiated human THP1 cells; type: toxicity; settings: read-out: Ratio IC50
Mus musculus [7] = assay: Toxicity in C57Bl/6 mouse assessed as survival at 300 mg/kg, po administered as single dose measured twice daily up to 30 days; type: organism-based; settings: in vivo, 720 h
Summary of the method: (§3)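 Healthy female C57Bl/6 mice, groups of four or five, received one oral dose. Compound was first dissolved in DMSO, then suspended in 0.5% hydroxyethylcellulose-0.1% Tween 80. Behaviour and appearance were checked twice daily for 30 days. A dose counted as tolerated if all mice survived 30 days with normal appearance and behaviour.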

Mus musculus [8] = assay: Toxicity in C57Bl/6 mouse assessed as effect on normal appearance at 300 mg/kg, po administered as single dose measured twice daily up to 30 days; type: organism-based; settings: in vivo, 720 h; summary of the method: as §3
Mus musculus [9] = assay: Toxicity in C57Bl/6 mouse assessed as effect on normal behavior at 300 mg/kg, po administered as single dose measured twice daily up to 30 days; type: organism-based; settings: in vivo, 720 h; summary of the method: as §3
Leishmania infantum [10] = assay: Antileishmanial activity against Leishmania infantum MHOM/TN/1980/IPT-1 amastigotes infected in Balb/c mouse assessed as reduction in liver parasite load at 100 mg/kg, po administered for 4 days measured post last dose relative to control; type: functional; design: scale not given: the % may be the effect or the level left
Summary of the method: (§4)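 Balb/c mice (18-20 g) inoculated via tail vein with 2×10⁶ semi-purified L. infantum IPT-1 amastigotes. Dosing p.o. (0.1% Tween/0.5% HEC in water, or water) or s.c. (sunflower oil, or water) for 4 or 5 consecutive days from day 9 post-infection.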

Leishmania infantum [11] = assay: Antileishmanial activity against Leishmania infantum MHOM/TN/1980/IPT-1 amastigotes infected in Balb/c mouse assessed as reduction in liver parasite load at 60 mg/kg, po administered for 4 days measured post last dose relative to control; type: functional; design: scale not given: the % may be the effect or the level left
Summary of the method: as §4, with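 “post-infection. On day 13 or 14, liver weight × amastigotes per liver cell gives relative load, expressed versus the untreated control group mean.” for “post-infection.”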

Mus musculus [12] = assay: Toxicity in Balb/c mouse infected with Leishmania infantum MHOM/TN/1980/IPT-1 amastigotes assessed as death at 100 mg/kg, administered for 4 days measured on day 10 to 12; type: organism-based; settings: in vivo, 96 h
Leishmania infantum [13] = assay: Antileishmanial activity against Leishmania infantum MHOM/TN/1980/IPT-1 amastigotes infected in Balb/c mouse assessed as reduction in liver parasite load at 10 mg/kg, sc administered for 4 days measured post last dose relative to control; type: functional; design: scale not given: the % may be the effect or the level left
Summary of the method: as §4, with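 “post-infection. On day 13 or 14, liver weight × amastigotes per liver cell gives relative load, expressed versus the untreated control group mean.” for “post-infection.”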

Leishmania infantum [14] = assay: Antileishmanial activity against Leishmania infantum MHOM/TN/1980/IPT-1 amastigotes infected in Balb/c mouse assessed as reduction in liver parasite load at 5 mg/kg, sc administered for 5 days measured post last dose relative to control; type: functional; design: scale not given: the % may be the effect or the level left
Summary of the method: as §4, with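 “post-infection. On day 13 or 14, liver weight × amastigotes per liver cell gives relative load, expressed versus the untreated control group mean.” for “post-infection.”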

Leishmania infantum [15] = assay: Antileishmanial activity against Leishmania infantum MHOM/TN/1980/IPT-1 amastigotes infected in po dosed Balb/c mouse assessed as reduction in liver parasite load administered for 4 to 5 days measured post last dose; type: functional, organism-based; summary of the method: as §4
Leishmania infantum [16] = assay: Antileishmanial activity against Leishmania infantum MHOM/TN/1980/IPT-1 amastigotes infected in sc dosed Balb/c mouse assessed as reduction in liver parasite load administered for 4 to 5 days measured post last dose; type: functional, organism-based; summary of the method: as §4
BMDM [17] = assay: Induction of nitric oxide production in IFNgamma-primed mouse BMDM measured after 24 hrs by Griess assay; type: functional, cell-based
BMDM [18] = assay: Induction of reactive oxygen species production in IFNgamma-primed mouse BMDM measured after 24 hrs by H2DCFDA probe based assay; type: functional, cell-based

SMILES	IC50 (Leishmania infantum [1]) [µM]	IC50 (Leishmania tropica) [µM]	IC50 (THP-1) [µM]	selectivity ratio [2]	selectivity ratio [3]	inhibition at 0.5 µM (Leishmania infantum [4]) [%]	IC50 (Leishmania infantum [5]) [µM]	selectivity ratio [6]	Activity (Mus musculus [7])	Activity (Mus musculus [8])	Activity (Mus musculus [9])	Activity (Leishmania infantum [10]) [%]	Activity (Leishmania infantum [11]) [%]	Activity (Mus musculus [12])	Activity (Leishmania infantum [13]) [%]	Activity (Leishmania infantum [14]) [%]	Activity (Leishmania infantum [15])	Activity (Leishmania infantum [16])	Activity (BMDM [17])	Activity (BMDM [18])
Fc1ccc2scc(-c3ccc(CNCCCCNc4ccnc5ccccc45)cc3)c2c1	1.24	1.02	2.35	1.9	2.3	42.7	0.65	3.61	Toxic											
Cl.Cl.Cl.Cl.Clc1ccc2c(NCCCN3CCN(CCCNCCC45CC6CC(CC(C6)C4)C5)CC3)ccnc2c1	0.52	0.51	1	1.9	2	72.2	0.31	3.22	Non-Toxic	Non-Toxic	Non-Toxic	100	96	Toxic	81	57	Dose-dependent effect	Dose-dependent effect	Dose-dependent effect	Dose-dependent effect
Fc1ccc2scc(CNCCCCNc3ccnc4cc(Cl)ccc34)c2c1	0.51	0.5	1.91	3.8	3.8	26.4	> 1	< 1.91												
CC(CCCNCc1ccc(-c2csc3ccc(C#N)cc23)cc1)Nc1ccnc2ccccc12 (stereo not drawn)	1.55	1.22	2.79	1.8	2.3	42.2	0.79	3.51												
C[C@@H]1[C@H](O)[C@@H](C)/C=C/C=C/C=C/C=C/C=C/C=C/C=C/[C@H](O[C@@H]2O[C@H](C)[C@@H](O)[C@H](N)[C@@H]2O)C[C@@H]2O[C@](O)(C[C@@H](O)C[C@@H](O)[C@H](O)CC[C@@H](O)C[C@@H](O)CC(=O)O[C@H]1C)C[C@H](O)[C@H]2C(=O)O [AMPHOTERICIN B]	0.13	0.14	> 10.8	> 83.1	> 77.1	95.5	0.21	> 51.4												
N#Cc1ccc(-c2ccc(-c3ccc(CNCCCCCCCCNc4ccnc5c4CCCC5)cc3)s2)cc1	0.72	0.75	2.31	3.2	3.1	29.6	> 1	< 2.31												
CC(CCCNCc1ccc(-c2csc3ccc(F)cc23)cc1)Nc1ccnc2cc(Cl)ccc12 (stereo not drawn)	0.98	0.91	2.44	2.5	2.7	36.9	0.73	3.34												
N#Cc1ccc2c(CNCCCCNc3ccnc4cc(Cl)ccc34)csc2c1	1.23	1.24	4.25	3.4	3.4	38.9	1.29	3.29												
CC(CCN(C)CCC12CC3CC(CC(C3)C1)C2)Nc1ccnc2cc(Cl)ccc12 (stereo not drawn)	2.46	1.84	3.29	1.3	1.8	29.6	1.91	1.72												
Clc1ccc2c(NCCCNCc3csc4ccccc34)ccnc2c1	1.14	1.31	2.96	2.6	2.3	26.4	1.85	1.6												

— ChEMBL document CHEMBL4196114 (ACS Med Chem Lett, 2018)
